This note sets out measurements from ChEMBL document CHEMBL1136627, “Discovery of novel neuronal voltage-dependent calcium channel blockers based on emopamil left hand as a bioactive template” (Bioorg Med Chem Lett, 2003).

SMILES strings stand for the structures. pIC50: −log10 of the molar value.

Test system in one experiment: not listed separately
The experiment in a line: Neuronal voltage-dependent calcium channel (VDCC) inhibitory activity determined in rat cortical synaptosomes. It counts as subcellular, Brain. Summed up: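 Rat cortical synaptosomes depolarized with KCl; rise in intracellular Ca2+ measured fluorimetrically with Fura2; IC50 (µM) for inhibition of the KCl-elicited [Ca2+]i elevation; racemic test compounds.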
The pIC50 is the IC50 on a negative log10 scale, so that one unit is a factor of ten. With `CC(C)C(C#N)(CCCN1CCN(CCCc2ccccc2)CC1)c1ccccc1` (stereo unspecified), the pIC50 was 5.35. Take `CC(C)C(C#N)(CCCN1CCN(CCOc2cccnc2)CC1)c1ccccc1` (stereo unspecified): the pIC50 was below 4.80.

In the case of `CC(C)C(C#N)(CCCN1CCN(CCOc2ccccc2C#N)CC1)c1ccccc1` (stereo unspecified), the pIC50 was 4.80. Still for that read-out and setting: in the case of `CC(C)C(C#N)(CCCN1CCN(c2ccccc2)CC1)c1ccccc1` (stereo unspecified) it was below 4.80; in that of `CC(C)C(C#N)(CCCN1CCN(CCO)CC1)c1ccccc1` (stereo unspecified), below 4.80. Take `CC(C)C(C#N)(CCCN1CCN(Cc2ccccc2)CC1)c1ccccc1` (stereo unspecified): the pIC50 was 4.92. `CC(C)C(C#N)(CCCN1CCNCC1)c1ccccc1` (stereo unspecified): the pIC50 was below 4.80. On the same count and under the same terms, in the case of `CC(C)C(C#N)(CCCN1CCN(CCOc2ccc(F)cc2)CC1)c1ccccc1` (stereo unspecified) it was 5.23; in that of `CC(C)C(C#N)(CCCN1CCN(CCOc2ccccn2)CC1)c1ccccc1` (stereo unspecified), below 4.80; in that of `CC(C)C(C#N)(CCCN1CCN(CCOc2ccc(N)cc2)CC1)c1ccccc1` (stereo unspecified), 4.89.

As to `CC(C)C(C#N)(CCCN1CCN(CCOc2ccc([N+](=O)[O-])cc2)CC1)c1ccccc1` (stereo unspecified), the pIC50 was 5.12.

Consider `C#CCCCCN1CCN(CCCC(C#N)(c2ccccc2)C(C)C)CC1` (stereo unspecified), for which the negative-log IC50 (pIC50) was below 4.80.

Turning to `CC(C)C(C#N)(CCCN1CCN(CCOc2ccc(N(C)C)cc2)CC1)c1ccccc1` (stereo unspecified), the pIC50 is below 4.80. Take `CC(C)C(C#N)(CCCN1CCN(C)CC1)c1ccccc1` (stereo unspecified): the pIC50 is below 4.80.

Turning to `CC(C)C(C#N)(CCCN1CCN(CCOc2ccncc2)CC1)c1ccccc1` (stereo unspecified), the pIC50 was below 4.80. Same read-out and setting: then `CC(C)C(C#N)(CCCN1CCN(CCOc2cccc(C#N)c2)CC1)c1ccccc1` (stereo unspecified), with 5.11; and `CC(C)C(C#N)(CCCN1CCN(CCOc2ccc(F)c(F)c2)CC1)c1ccccc1` (stereo unspecified), with 5.28.

On to `CC(C)C(C#N)(CCCN1CCN(CCOc2ccccc2F)CC1)c1ccccc1` (stereo unspecified), for which the pIC50 is 5.03. Same read-out and setting: in the case of `CC(C)C(C#N)(CCCN1CCN(CCOc2ccc(Cl)cc2)CC1)c1ccccc1` (stereo unspecified) it was 5.47. On the same count and under the same terms, in the case of `CC(C)C(C#N)(CCCN1CCN(CCOc2ccc(C#N)cc2)CC1)c1ccccc1` (stereo unspecified) it was 4.89.

As for `CC(C)C(C#N)(CCCN1CCN(CCc2ccccc2)CC1)c1ccccc1` (stereo unspecified), the pIC50 was 5.11. Same read-out and setting: then `COc1ccc(OCCN2CCN(CCCC(C#N)(c3ccccc3)C(C)C)CC2)cc1` (stereo unspecified), with 5.02; and `CC(C)C(C#N)(CCCN1CCN(CCOc2cccc(F)c2)CC1)c1ccccc1` (stereo unspecified), with 5.21; and `CC(C)C(C#N)(CCCN1CCN(CCOc2cccc3ccccc23)CC1)c1ccccc1` (stereo unspecified), with 5.60. On the same count and under the same terms, in the case of `CC(C)C(C#N)(CCCN(C)CCc1ccccc1)c1ccccc1` (stereo unspecified) [EMOPAMIL] it was 4.55.

A further experiment deals with Mus musculus. In words: Anti seizure activity was evaluated in the audiogenic seizure model using DBA/2 mice at 10 mg/kg (iv). It counts as functional. Summed up:
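DBA/2 mice given test compound iv at 10 mg/kg; 5 min later each mouse placed singly under a perspex dome and exposed to sound (100 dB, 11 kHz) continued for 60 s; scored for sound-induced tonic convulsion.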
In the case of `CC(C)C(C#N)(CCCN1CCN(CCOc2ccc(F)cc2)CC1)c1ccccc1` (stereo unspecified), the Protection was 100%.
